Neddyl block = cullin neddylation inhibition. TR-FRET cullin neddylation, biochemical. inhibition, % at 25 µM. 360,000 tested, 0.58% active; in the data active = inhibition above about 36%
UCH37 inh = human UCH37 deubiquitinating enzyme inhibition. Q9Y5K5. AID 588478. inhibition, % (test concentration not listed). 330,000 tested, 0.33% active. purified proteasome/UCH37, Ub-AMC cleavage fluorescence;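 active = mean inhibition over replicate wells above about 20%, limit read from the data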;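 also: 0% = compound-free wells with enzyme and 100% = wells lacking proteasome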
Target sequence (Q9Y5K5 whole entry, looked up): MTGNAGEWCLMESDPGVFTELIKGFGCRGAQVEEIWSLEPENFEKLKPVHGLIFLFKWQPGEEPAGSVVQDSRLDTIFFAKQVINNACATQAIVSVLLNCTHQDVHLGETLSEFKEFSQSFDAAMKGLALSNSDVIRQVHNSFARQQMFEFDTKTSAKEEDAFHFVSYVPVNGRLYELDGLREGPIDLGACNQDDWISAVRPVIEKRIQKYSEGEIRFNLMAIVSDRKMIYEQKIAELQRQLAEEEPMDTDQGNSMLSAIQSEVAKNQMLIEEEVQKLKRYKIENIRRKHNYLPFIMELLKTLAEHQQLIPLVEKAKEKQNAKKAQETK
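Material: human UCH37 enzyme supplied as purified proteasome complex / Amount: 0.15 nM proteasome as dispensed / Buffer or medium: pH 7.4 Tris-HCl (50 mM) with ovalbumin, ATP-MgCl2, DTT / Times: preincubation 30 min, reaction 25 min, room temperature / Technique: AMC fluorescence from Ub-AMC cleavage, excitation 355 nm, emission 460 nm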
UBC9 SUMO inh = inhibitors of human SUMOylation (UBC9); AID 2006; HTRF SUMOylation assay, SAE1/SAE2 + UBC9, in vitro; inhibition, % at 35 µM; 290,000 tested, 0.36% active; P63279; in the data active = inhibition above about 50%, passing the limit was not always enough; inconclusive = no clear call, values can overlap the other calls
Target sequence (P63279 whole entry, looked up): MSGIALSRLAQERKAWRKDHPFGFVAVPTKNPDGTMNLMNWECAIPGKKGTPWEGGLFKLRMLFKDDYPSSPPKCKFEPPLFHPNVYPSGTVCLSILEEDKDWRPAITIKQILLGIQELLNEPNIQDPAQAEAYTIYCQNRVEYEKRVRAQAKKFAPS
Fh CTSL1 inh = blocks F. hepatica cathepsin L1 in PFM18AAP counter-screen. recombinant F. hepatica cathepsin L1, Z-Leu-Arg-MCA fluorescence. inhibition, % at 5.96 µM. 300,000 tested, 0.49% active;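 active = inhibition above the mean of all tested compounds plus 3 SD, set per screening campaign, cut at about 17% in these data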;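 also: 0% = plate median of test compound wells and 100% = 1 µM Z-Phe-Ala-diazomethylketone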
The depositor's hits bear a star; i = inactive; ? = inconclusive; / = no result given. Hits are enriched below; roughly 1.4% of the tested compounds scored in any of these assays.

SMILES	Neddyl block	UCH37 inh	UBC9 SUMO inh	Fh CTSL1 inh
N#CCC(=O)NN=Cc1ccc(SCC(=O)Nc2ccccc2)o1	/	2	/	/
O=C(Nc1nnc(-c2ccccc2SCc2ccccc2F)s1)Nc1ccccc1F	2	6	52*	-1
CCC(=O)n1nc(-c2ccccc2)nc1N	5	23*	11	-4
CN(CCC#N)C(=O)COC(=O)c1c2c(nc3ccccc13)/C(=C/c1ccco1)CC2	13	-11	53*	11
CCCc1cc(C(=O)Nc2cccc(C(C)=O)c2)no1	-20	5	5	5
Cc1oc(=O)c(NC(=O)c2ccc(Cl)cc2)cc1C(=O)c1ccccc1	-270	-14	8	19*
CCOP(=O)(OCC)C(NC(=O)c1cc([N+](=O)[O-])cc([N+](=O)[O-])c1)C(F)(F)F (stereo not given)	-25	1	3	40*
COc1cc(/C=C/C(=O)O)cc(S(=O)(=O)Nc2ccccc2Oc2ccccc2)c1OC	-5	3	14	21*
Fc1cccc(Oc2nc3ccccc3n3cccc23)c1	-98	-5	-20	65*
Cc1nn(C)c(C)c1C=NN=C1CCC2C3CCc4cc(O)ccc4C3CCC12C (stereo not given)	/	3	/	/
C=CCNc1nc(-c2ccc(Cl)cc2)cs1	-18	-5	-29	25*
CCn1c(COc2ccccc2C)nnc1SCC(=O)O	-2	2	-3	-3
CC(=O)N(C)C1=C(O)c2ccccc2C(=O)C1=O	-53	9	-9	0
COc1ccc(-c2cc(C(=O)NNC(=O)c3csc(N4CCOCC4)n3)c3ccccc3n2)cc1OC	25	-14	/	-3
COc1cccc(C(=O)Nc2ccc(NC(C)=O)cn2)c1	-8	3	-17	20*
O=C(NN=Cc1cccs1)C1CC(=O)N(c2ccccc2)C1 (stereo not given)	/	3	/	/
CC12CCC(CC1=N/N=C1/NC(=O)/C(=C\c3cccc(Br)c3)S1)C2(C)C (stereo not given)	/	8	/	/
O=C(Nc1nc(-c2ccco2)c(-c2ccco2)s1)C1CC(=O)N(c2ccc3c(c2)OCCO3)C1 (stereo not given)	0	-2	83*	1
COC(=O)NN=Cc1ccccc1Cl	/	0	/	/
COc1ccc(CN(CCC(c2ccccc2)c2ccc(OC(C)C)cc2)C(=O)CCl)cc1OC (stereo not given)	2	3	-29	36*
COc1ccc(O[C@H]2C=C[C@@H](c3ccccc3)O[C@@H]2COC(=O)CCC(C)=NO[C@@H](C)CN2CCCCc3nc(C)c(C)cc32)cc1	/	-4	/	/
O=C(COc1ccccc1)Nc1nnc(-c2ccccc2)o1	2	3	0	4
O=C1c2ccccc2C(=O)N1c1cccc2cccnc12	-16	1	74*	-2
CCOc1cc(C=NN=C(N)c2nonc2N)cc(Br)c1OCc1ccc(Cl)cc1	/	9	/	/
O=S(=O)(c1ccccc1)C1(C2CC(c3ccccc3)=NO2)CC(O)C1 (stereo not given)	-11	28*	7	-5
SMILES	Neddyl block	UCH37 inh	UBC9 SUMO inh	Fh CTSL1 inh
Cc1oc(N=Cc2ccc(F)cc2)c(C#N)c1C	/	-1	/	/
O=C(NN=Cc1cccn1-c1ccc([N+](=O)[O-])cc1)C(O)c1ccccc1 (stereo not given)	/	11	/	/
CC(C)c1onc(C(=O)NCc2cccs2)c1[N+](=O)[O-]	-18	3	11	23*
CC1(C)CN(c2ccsc2C(=O)O)C1=O	14	-3	-12	26*
CN(C)S(=O)(=O)c1ccc(S(=O)(=O)N(Cc2ccco2)Cc2ccccc2Cl)cc1	1	6	7	36*
Cc1ccc(-c2[nH]c(-c3ccc(C(=O)O)cc3)nc2-c2ccccc2)cc1	/	/	58*	4
CC(=NNC(=O)CC1N=C(Cc2ccccc2)NNC1=O)c1cccnc1 (stereo not given)	/	4	/	/
NNC(=O)c1oc2nc(-c3ccco3)cc(-c3ccco3)c2c1N	-6	12	94	4
CC(NC(=O)COc1ccc(C=NNC(=O)CO)cc1)c1ccccc1 (stereo not given)	/	-2	/	/
Cc1csc(CN(C)C(=O)C2CCC(=O)N(CCN(C)C)C2)n1 (stereo not given)	12	-1	-8	19*
COCCCNC(=S)NN=Cc1ccc(OC)c(Br)c1	/	1	/	/
C/C(C=Nn1cnnc1)=C/c1ccccc1	/	3	/	/
CCOC(=O)c1cn2nc(Oc3cccc(C(F)(F)F)c3)ccc2n1	55*	-54	23	-2
Cc1cc(N2CCCCCC2)nc2ccccc12	4	-1	32	20*
Cn1c(C(=O)NCC2CCCO2)cc2c(=O)n3ccccc3nc21 (stereo not given)	34	i	53*	2
NC(Cc1nc(-c2ccc(Br)cc2)cs1)=NO	/	6	/	/
O=C(CN1c2cccc3cccc(c23)S1(=O)=O)N1CCOCC1	47*	-114	20	-3
O=[N+]([O-])c1ccc(/C=N\NS(=O)(=O)c2ccc(F)cc2)o1	-8	/	4	20*
O=[N+]([O-])c1cccc(-c2noc3c2-c2nc(Cc4cccc5ccccc45)sc2CC3)c1	1	0	/	1
COc1ccc(Nc2nc(NCc3ccco3)nc(NN=Cc3ccc(O)cc3)n2)cc1	/	4	/	/
C/C(C=NNC(=O)NC1CCCCC1)=C\c1ccccc1	/	2	/	/
Cc1cc(C=NNC(=O)COc2cccc3cccnc23)c(C)n1-c1ccccc1	/	-1	/	/
CCCCNC(=O)OCCNC(=O)Oc1cccc(C)c1	-4	5	9	45*
CCCc1nc2c(s1)CCc1onc(-c3cccc([N+](=O)[O-])c3)c1-2	-1	32*	/	-3
CCOc1ccc(Cl)cc1C=NNC(=O)CNC(=O)c1ccccc1	/	-6	/	/
SMILES	Neddyl block	UCH37 inh	UBC9 SUMO inh	Fh CTSL1 inh
CC(C)=CCc1c(O)ccc2c1OC(c1ccc(O)c(O)c1)CC2=O (stereo not given)	17	1	3	-4
O=C(NC1CCCN(Cc2ccc(Cl)cc2)C1)c1c(F)ccc(F)c1F (stereo not given)	0	4	-11	64*
O=S(=O)(Nc1cc(Sc2cccc3cccnc23)c(O)c2ccccc12)c1ccc(F)cc1	/	7	67*	-1
COC(=O)NN=Cc1cn(CCOc2ccccc2OC)c2ccccc12	/	1	/	/
Nc1ccc2nn(-c3ccccc3)nc2c1	/	i	66*	/
O=Nc1c(O)c2ccccc2c2ccccc12	-29	2	/	6
COC/C=C/C1=CC2=CC(=O)C(C)(OC(=O)c3cnc4ccccc4n3)C(=O)C2=CN1c1ccc(CO)cc1 (stereo not given)	/	/	58*	-2
CSCCC(NS(=O)(=O)c1ccc2c(c1)oc(=O)n2C)C(=O)NC1CCN(Cc2ccccc2)CC1 (stereo not given)	-2	4	6	41*
COc1cccc(C=NNC(=O)c2ccc(COc3ccc(Cl)cc3Cl)o2)c1	/	3	/	/
Oc1oc(-c2ccccc2)nc1C=Nc1ccccn1	/	5	/	/
Cc1ccc2nc(NCc3ccccc3)c(C=NCc3ccccc3)c(=O)n2c1	18	-13	-6	2
CC(=O)c1cn(CC(=O)Nc2ccc(C)cc2)c2ccccc12	-146	20*	-3	5
O=C(NN=Cc1ccncc1)c1cc([N+](=O)[O-])cc([N+](=O)[O-])c1	/	4	/	/
C#CCOCCOCCOCCNc1nc(N2CCN(C(=O)[C@H]([C@@H](C)CC)n3cc([C@@H](N)CC(C)C)nn3)CC2)nc(N2CCN(C(=O)[C@H](Cc3cc4ccccc4[nH]3)n3cc([C@@H](N)Cc4ccc(O)cc4)nn3)CC2)n1	/	0	-8	11
O=S(=O)(c1ccc(S(=O)(=O)N(Cc2ccco2)Cc2ccccc2Cl)cc1)N1CCCC1	-5	2	-11	1
O=C(NN=CC1CC=CCC1)c1cc2ccccc2cc1O (stereo not given)	/	-1	/	/
N#Cc1c(N)n(-c2cccc(C(=O)O)c2)c2nc3ccccc3nc12	/	i	60*	0

Compound activity deposited in PubChem BioAssay by several laboratories.
